Series [1] deals with T1, 5-LOX (Homo sapiens, UniProt P09917).
T1 sequence (P09917 1-674): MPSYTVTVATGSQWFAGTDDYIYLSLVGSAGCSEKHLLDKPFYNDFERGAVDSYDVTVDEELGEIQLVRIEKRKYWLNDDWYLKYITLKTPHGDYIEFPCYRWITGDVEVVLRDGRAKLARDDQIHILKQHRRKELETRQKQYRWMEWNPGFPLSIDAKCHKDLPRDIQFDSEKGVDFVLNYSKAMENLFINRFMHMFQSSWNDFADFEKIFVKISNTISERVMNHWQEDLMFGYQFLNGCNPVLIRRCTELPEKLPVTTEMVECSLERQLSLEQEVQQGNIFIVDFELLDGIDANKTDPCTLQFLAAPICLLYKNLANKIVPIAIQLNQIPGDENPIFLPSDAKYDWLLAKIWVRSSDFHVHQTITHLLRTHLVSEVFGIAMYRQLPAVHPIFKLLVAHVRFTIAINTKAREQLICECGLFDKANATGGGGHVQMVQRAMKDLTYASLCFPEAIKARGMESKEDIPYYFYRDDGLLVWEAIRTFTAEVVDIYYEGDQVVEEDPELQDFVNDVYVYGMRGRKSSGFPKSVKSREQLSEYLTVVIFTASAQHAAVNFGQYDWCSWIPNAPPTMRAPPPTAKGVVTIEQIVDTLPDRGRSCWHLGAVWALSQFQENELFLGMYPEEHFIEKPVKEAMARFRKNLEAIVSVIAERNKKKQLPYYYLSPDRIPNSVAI
Nature of the series: Cell-free 5-LOX enzymatic assay. Type of series: biochemical.

In series [2] the target is T2, 5-LOX (Rattus norvegicus, UniProt P12527).
T2 sequence (P12527 1-673): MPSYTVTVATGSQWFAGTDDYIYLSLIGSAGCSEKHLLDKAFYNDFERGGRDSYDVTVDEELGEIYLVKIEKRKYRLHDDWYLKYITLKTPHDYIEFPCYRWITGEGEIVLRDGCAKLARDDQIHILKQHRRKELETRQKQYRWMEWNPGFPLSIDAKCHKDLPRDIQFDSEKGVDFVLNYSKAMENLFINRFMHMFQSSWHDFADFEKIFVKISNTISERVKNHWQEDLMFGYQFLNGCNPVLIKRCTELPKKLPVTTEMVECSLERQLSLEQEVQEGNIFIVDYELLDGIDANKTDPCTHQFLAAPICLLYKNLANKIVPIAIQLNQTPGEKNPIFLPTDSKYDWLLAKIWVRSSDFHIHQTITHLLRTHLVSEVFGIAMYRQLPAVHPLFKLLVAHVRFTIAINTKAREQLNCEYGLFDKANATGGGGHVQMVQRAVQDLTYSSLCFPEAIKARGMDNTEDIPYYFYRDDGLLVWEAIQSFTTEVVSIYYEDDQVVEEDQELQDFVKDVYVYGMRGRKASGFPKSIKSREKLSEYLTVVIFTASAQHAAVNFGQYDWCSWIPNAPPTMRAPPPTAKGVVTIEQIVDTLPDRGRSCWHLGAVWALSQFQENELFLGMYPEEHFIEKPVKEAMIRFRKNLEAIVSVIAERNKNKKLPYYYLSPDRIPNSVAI
Nature of the series: Inhibition of 5-LOX product synthesis. Type of series: cell-based. Particulars: for IC50: IC50 PMNL, rat peritoneal polymorphonuclear leukocytes; for inhibition at 5 µM: PMNL, read-out: Inhibition at 5 μmol/L (%).

Series [3] concerns BV2 cells. In words: BV2 cell viability, MTT assay. Type of series: cell-based, mouse. Particulars: tested concentrations 10, 50, 100 μmol/L, with or without LPS.
Series [4] concerns mouse MCAO model. Particulars: in vivo, ip, 50 mg/kg.
The target of series [5] is T1, 5-LOX. In words: Inhibition of 5-LOX product synthesis. It counts as cell-based.
For series [6], the system named is HT22 cells. In words: Glutamate-induced oxidative toxicity in HT22 neuronal cells, MTT assay. Type of series: cell-based, mouse. Particulars: glutamate 5 mmol/L, 24 h, 4e at 1–100 μmol/L.
In series [7] the test system is BV2 cells. In words: LPS-induced nitric oxide. Type of series: cell-based, mouse. The note with it: LPS 200 ng/mL, 4e at 10, 50 or 100 μmol/L, 24 h. The gist of the method: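 Mouse BV2 microglia grown in DMEM with 10% FBS and penicillin-streptomycin (100 μg/mL) at 37 °C, 5% CO2. Cells trypsinized and seeded at 2×10^4 cells/well; 24 h later, test compound added with or without LPS (200 ng/mL). Supernatants collected after 24 h exposure, mixed with equal volume of Griess reagent, and nitrite read at 570 nm.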

Regarding `CC(C)(C)c1cc(NC(=O)c2cc(-c3ccc4c(c3)OCO4)n(-c3ccc(S(N)(=O)=O)cc3)n2)cc(C(C)(C)C)c1O` [4e, N-(3,5-di-tert-butyl-4-hydroxyphenyl)-5-(benzo [1, 3]dioxol-5-yl)-1-(4-amino-sulfonylphenyl)-1H-pyrazole-3-carboxamide], the values for the IC50 in series [1], in series [2] and in series [5] were 133 ± 14 nM, 690 nM and 1080 nM, respectively. Further, in series [2], the inhibition at 5 µM stood at 90.1%. Besides, the “Cell viability of BV2 cells (MTT)” value in series [3] is “did not reduce the viabilities of BV2 cells”. For the same compound, the “Cortical, striatal and hemispheric infarct volumes” value in series [4] is “significantly decreased cortical, striatal and hemispheric infarct volumes”. Also, the “Glutamate-induced HT22 cell death (MTT)” value in series [6] is recorded as “remarkably reduced glutamate-induced HT22 cell death”. The “LPS-induced generation of NO” value in series [7] is given as “remarkably attenuated”.
In the case of `Cc1ccc(-c2cc(C(=O)Nc3cc(C(C)(C)C)c(O)c(C(C)(C)C)c3)nn2-c2ccc(F)cc2)cc1` [6b, N-(3,5-di-tert-butyl-4-hydroxyphenyl)-1-(4-fluorophenyl)-5-p-tolyl-1H-pyrazole-3-carboxamide], the IC50 was determined as 327 ± 22 nM in series [1], 820 nM in series [2] and 10200 nM in series [5]. Moreover, the inhibition at 5 µM in series [2] was determined as 83.7%.

The values are drawn from publication PMC4724694 (Acta Pharmaceutica Sinica. B, 2016).
